In the library only some 5.7% were active in any assay of this set; here they are far more common.
T cruzi inh – T. cruzi replication inhibition | inhibition, % (test concentration not listed) | 300,000 tested, 1.4% active | T. cruzi beta-gal in NIH3T3, luminescence, 90 h | AID 1885;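 active means mean inhibition across valid replicates above about 55%, limit read from the data; inconclusive means mean below that limit but half or more replicates reach it; inactive means mean below it, under half of replicates reach it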;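 further: signal also drops with host cell toxicity which is not excluded here; 0% = plate median of DMSO wells and 100% = zero luminescence signal; higher percent means less beta-gal luminescence so fewer parasites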
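System: NIH/3T3 fibroblasts plus reporter T. cruzi. Medium: DMEM plus 2% FBS. Probe or stimulus: 5000 reporter trypomastigotes per well. Compound: single 50 nL compound addition per well in DMSO. Incubation: co-culture of at least 90 h after 3 h attachment. Detection: GalScreen β-gal luminescence, detergent lysis, 60 min. Evaluation: parasite load inhibition, %.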
SKKanGAS inh – blocks kanamycin growth of S. pyogenes SKKanGAS strain. 300,000 tested, 1.3% active. inhibition, % at 7.5 µM. BacTiter-Glo, 6 h;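 active means mean replicate score, as percent of positive control median, at least 50; inconclusive means mean below 50 but one replicate at or above 50; inactive means mean and every replicate below 50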;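 further: strain carries kanamycin resistance gene driven by streptokinase promoter and grows in 40 µg/ml kanamycin; loss of luminescence reflects streptokinase promoter inhibition or plain growth inhibition; 0% = median of DMSO wells and 100% = positive control at its reference dose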
Beta apoptosis – beta cell apoptosis inhibition; protection from apoptosis, % (concentration not given with the values); INS-1E cytokine-induced death, ATP luminescence, 48 h; percent of positive-control rescue, neutral wells zero; 300,000 tested, 0.8% active;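 active means Every replicate reaches about 75%, or at least half do and their mean reaches it too, limit read from the data; inconclusive means At least half of replicates reach the limit but their mean does not; inactive means Under half of replicates reach the limit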;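 further: 0% = cytokine-treated negative control wells and 100% = positive control rescue; higher means more ATP so stronger rescue from cytokine killing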
CSC inhib – cancer stem cell inhibition. cancer stem cell-like cells viability, luminescence. inhibition, % at 7.5 µM. 300,000 tested, 1.1% active. AID 2717; in the data active means inhibition above about 75%; inconclusive means no clear call, values can overlap the other calls; tested in HMLE shEcad cells
Calb FLC – affects C. albicans growth with fluconazole; C. albicans CaCi-2 + fluconazole, Alamar Blue growth, 48 h; growth inhibition, % (test concentration not listed); 300,000 tested, 0.57% active; AID 1979;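 active means growth inhibition above about 58% in most replicates, limit read from the data, passing the limit was not always enough; inconclusive means exactly half the replicates above a set limit; inactive means most replicates below a set limit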;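 further: all wells also contain fluconazole at 8 µg/ml as a sub-toxic cotreatment; 0% = median of DMSO wells and 100% = median of geldanamycin control wells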
Mdm2 MdmX PPI – human Mdm2/MdmX binding inhibition | SaOS-2 split-luciferase Mdm2/MdmX complementation, luminescence | O15151+Q00987 | AID 485346 | 330,000 tested, 3% active | inhibition, % at 8 µM;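 active means inhibition of at least 50% at 8 µM in the primary screen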
Numbers without * were called inactive; ? = inconclusive; · = no result given.

SMILES	T cruzi inh	SKKanGAS inh	Beta apoptosis	CSC inhib	Calb FLC	Mdm2 MdmX PPI
COc1cc(C(=O)OC(C)C(=O)NC(=O)NC2CCCCC2)ccc1OC(F)F (stereo not given)	·	·	-6	-4	·	19
COc1ccc(CNC(=O)Cn2ncn3cccc3c2=O)cc1	-16	3	2	·	-3	18
CC(=O)OCCNc1cc(SCc2ccco2)c2nonc2c1[N+](=O)[O-]	-1	1	-4	-1	-26	·
CN(C(=O)c1ccccc1OCc1ccc(F)cc1)c1c(N)n(Cc2ccccc2)c(=O)[nH]c1=O	·	·	·	·	·	-1
O=[N+]([O-])c1ccc(-c2nn(-c3ccccc3)cc2/C=N/n2c(-c3ccncc3)n[nH]c2=S)cc1	3	17	-5	12	-1	-23
CCn1nc(C)c(CN2CCCC(C(=O)c3cccc(OC(C)C)c3)C2)c1C (stereo not given)	65*	4	25	3	-3	33
O=C(Nc1cccc(NC(=O)c2ccc(-c3ccc(Br)cc3)o2)c1)c1ccco1	58*	37	-5	39	24	43
Cc1ccc(S(=O)(=O)N(CC(=O)Nc2cccc([N+](=O)[O-])c2)C2CCCCC2)cc1	-4	17	17	·	8	-10
CCCCc1nc2cc(C(=O)N3CCC(OCCOC)CC3)ccc2o1	-6	63*	-6	-3	-4	-17
O=C(COC(=O)[C@H](Cc1ccccc1)NC(=O)c1ccco1)Nc1ccccc1OC(F)F	·	·	-7	-1	·	18
O=C(Nc1ccc(Cl)c(Cl)c1)C1=Cc2ccccc2OC1	17	75*	-4	50	-12	-47
COc1ccc(-c2nc(CS(=O)CC(=O)NCCCN3CCOCC3)c(C)o2)cc1OC (stereo not given)	4	-1	-4	-11	4	5
CCCN(CCC)CCNC(=O)c1cc2c(-c3ccccc3F)nn(C)c2s1	40	1	5	2	-8	29
CCOc1cc(C)c(C(C)C)cc1S(=O)(=O)n1cnc(C)c1	55*	-9	3	-2	-18	43
CC(O)CNc1nc2sc3c(c2c(=O)n1CCc1ccccc1)CCCCC3 (stereo not given)	57*	13	5	58	3	7
CCOc1ccc(NC2=C(OC)C(=O)c3ccccc3C2=O)cc1	-14	14	12	24	1	-16
CC1=NN(C(N)=S)C(=O)C1N=Nc1c(Cl)cc([N+](=O)[O-])cc1Cl (stereo not given)	-3	50*	·	28	5	-23
Cc1ccc(NC(=O)Nc2ccccc2)cc1[N+](=O)[O-]	21	-4	-8	18	-9	-28
Cc1cc(NS(=O)(=O)c2ccc(NC(=O)c3ccc([N+](=O)[O-])s3)cc2)nc(C)n1	·	·	-6	16	·	12
Cc1ccccc1OCC(=O)OCC(=O)NCc1ccccc1Cl	·	·	-6	-17	·	-2
C/C(=N\Nc1ccc(F)cc1F)c1ccc(N2CCOCC2)cc1	-4	-7	-2	1	104*	-68
O=C(NCc1ccc(Cl)cc1)c1cccnc1	-8	-1	20	-9	1	2
Cc1ccc(C=Nc2ccccc2C(N)=O)s1	-46	-1	8	78*	-3	29
C[n+]1ccc(/C=C/c2ccccc2O)c2ccccc21	70*	-21	4	3	11	9
COCCn1c(SCC(=O)c2c(-c3ccccc3)n(C)c3ccccc23)nnc1-c1ccncc1	23	2	-3	6	-3	-1
SMILES	T cruzi inh	SKKanGAS inh	Beta apoptosis	CSC inhib	Calb FLC	Mdm2 MdmX PPI
Cc1cc(OCCCCCN2CCCC2)ccc1Cl	67*	17	8	55	-31	-8
O=[N+]([O-])c1ccccc1-c1cc(-c2ccccc2O)n[nH]1	-2	5	·	·	0	-123
Cn1c(N2CCN(C(c3ccccc3)c3ccccc3)CC2)nc2ccccc21	48	27	-2	-7	6	17
NC(=O)CC(NC(=O)c1ccc(Br)cc1)c1ccc(N2CCCCCCC2)c([N+](=O)[O-])c1 (stereo not given)	21	46	1	131*	-1	18
Cc1ccc(C2(C)NC(=O)N(CC(=O)N3c4ccccc4NC(=O)CC3C)C2=O)cc1 (stereo not given)	·	·	-1	·	·	8
CCNC(=S)Nc1cccc(S(=O)(=O)NC2=NCCC2)c1	-15	1	0	8	3	11
O=c1oc2ccccc2c(O)c1Cc1cc(Cl)c2cccnc2c1O	-11	84*	6	?	84*	28
CCCN1CCC(N(CCc2ccccc2)Cc2ccccc2)CC1	2	-9	8	23	-35	15
CC12CCC(=O)N1C(C(=O)NCc1ccccc1F)CS2 (stereo not given)	-2	14	-1	9	-11	-14
CCN(CC)P(=O)(Nc1cccc(C(F)(F)F)c1)c1ccc(N(C)C)cc1NC(=O)c1ccco1 (stereo not given)	55*	13	10	2	25	27
Cn1c2ccccc2c(=O)c2cc(C#Cc3ccccn3)ccc21	-13	31	-3	82*	14	-146
O=C(Nc1ccc2ccccc2c1)c1cn(-c2ccccc2)nc1-c1cccs1	60*	15	16	40	-20	-13
CCOc1ccc(CN(C(=O)c2oc3ccccc3c2C)C2CCS(=O)(=O)C2)cc1 (stereo not given)	0	·	1	·	101*	14
Cc1[nH]c(C)c(S(=O)(=O)NCCc2ccccc2)c1C(=O)N1CCCCC1	16	9	0	-8	32	17
C1CCC(CNc2c3c(nc4nnnn24)CCCC3)CC1	68*	1	1	7	-7	-13
O=C(COc1ccc(S(=O)(=O)N2CCCCC2)cc1)N1CCCC1	-1	-2	·	6	10	12
Cc1ccc2nc(N(CCN(C)C)C(=O)/C=C/c3cccs3)sc2c1	41	2	10	-14	-17	32
O=C(CC(=O)c1ccccc1)Nc1ccccc1C(F)(F)F	-7	-4	3	-6	0	15
O=C(NCC(c1cccs1)N1CCOCC1)c1cc(S(=O)(=O)N2CCOCC2)ccc1F (stereo not given)	8	17	-4	28	8	15
O=C(N/N=C/c1ccc(O)c(O)c1)c1cccc(S(=O)(=O)N2CCCCC2)c1	-17	0	-1	10	-2	-3
COc1ccc(OCC(=O)NNC(=S)NC(=O)C2CC2)cc1	-21	63*	-1	·	14	16
Cn1cc(CN2CCCC(C(=O)c3ccc(-c4ccccc4)cc3)C2)cn1 (stereo not given)	?	-7	0	10	-12	6
O=Cc1c(NCc2ccccc2Cl)c2ccccc2[nH]c1=O	1	-2	9	-12	-9	-6
COc1ccc(OC)c(-c2csc(NC(=O)c3ccc(F)cc3)n2)c1	-3	8	11	86*	0	44
COCCNC(=O)c1c[nH]c2ccc(S(=O)(=O)N3CCc4ccccc43)cc2c1=O	20	-9	-17	84*	-32	21
O=C1CC2(CCCCC2)Oc2ccc(Cl)cc21	-20	5	2	12	-8	9

Screening results (PubChem BioAssay)
